These results are taken from ChEMBL document CHEMBL1138216, “Design and synthesis of novel derivatives of the muscarinic agonist tetra(ethylene glycol)(3-methoxy-1,2,5-thiadiazol-4-yl) [3-(1-methyl-1,2,5,6-tetrahydropyrid-3-yl)-1,2,5-thiadiazol-4-yl] ether (CDD-0304): effects of structural modifications on the binding and activity at muscarinic receptor …” (J Med Chem, 2006).

Positions count from the first letter of the chain named. The source made the active and inactive calls. No cut-off for these calls is given here.

For assay [1], the target named is T1, Muscarinic acetylcholine receptor M1 (Homo sapiens) (UniProt P11229).
T1 sequence (whole entry): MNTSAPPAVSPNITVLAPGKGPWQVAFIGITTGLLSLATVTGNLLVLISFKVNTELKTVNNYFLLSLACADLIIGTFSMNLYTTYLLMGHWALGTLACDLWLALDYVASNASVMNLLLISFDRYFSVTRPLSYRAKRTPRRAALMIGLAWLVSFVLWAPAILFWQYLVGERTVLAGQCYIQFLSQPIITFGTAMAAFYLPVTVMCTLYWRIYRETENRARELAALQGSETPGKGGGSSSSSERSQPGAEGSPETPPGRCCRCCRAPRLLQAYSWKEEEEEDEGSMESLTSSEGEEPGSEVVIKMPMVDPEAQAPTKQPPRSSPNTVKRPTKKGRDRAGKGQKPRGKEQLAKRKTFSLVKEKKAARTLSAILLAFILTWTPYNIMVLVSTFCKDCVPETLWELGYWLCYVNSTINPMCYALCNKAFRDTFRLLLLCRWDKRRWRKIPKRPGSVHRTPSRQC
The experiment in a line: Agonist activity at human M1 receptor expressed in A9 L cells assessed as stimulation of phosphoinositide hydrolysis relative to carbachol. Type of assay: functional, cell-based. To be noted: L929. The essentials: (§1)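 A9 L cells stably expressing the receptor, seeded 24 h, labelled overnight with 10 µCi/mL [3H]inositol in inositol-free DMEM; ligands in HBSS with 10 mM LiCl, 20 mM HEPES, 37 °C, 1 h; formic acid extraction, inositol phosphates counted by SPA beads.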

In assay [2] the target is T2, Muscarinic acetylcholine receptor M1/M5 chimeric protein (Homo sapiens, UniProt P08912+P11229).
T2 sequence (P11229 whole entry): T1 sequence (whole entry)
T2 sequence (P08912 whole entry): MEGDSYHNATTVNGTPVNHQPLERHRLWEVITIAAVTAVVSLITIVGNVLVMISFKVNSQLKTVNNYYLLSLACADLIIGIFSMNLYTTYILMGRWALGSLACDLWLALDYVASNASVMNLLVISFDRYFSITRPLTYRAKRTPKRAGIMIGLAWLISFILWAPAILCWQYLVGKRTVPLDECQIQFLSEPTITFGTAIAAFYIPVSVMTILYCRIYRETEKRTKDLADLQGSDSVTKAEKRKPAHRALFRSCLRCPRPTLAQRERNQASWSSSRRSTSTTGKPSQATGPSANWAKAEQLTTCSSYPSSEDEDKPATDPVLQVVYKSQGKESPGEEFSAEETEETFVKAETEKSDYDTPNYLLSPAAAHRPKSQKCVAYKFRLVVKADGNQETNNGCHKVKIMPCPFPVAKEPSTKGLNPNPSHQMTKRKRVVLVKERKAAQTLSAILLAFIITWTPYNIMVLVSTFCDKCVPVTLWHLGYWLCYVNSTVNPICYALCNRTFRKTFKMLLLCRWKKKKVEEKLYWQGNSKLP
The experiment in a line: Inhibition of [3H](R)-QNB binding to human M1/M5(o2) chimeric receptor expressed in A9 L cells. Type of assay: cell-based, A9L.

The target in assay [3] is T2, Muscarinic acetylcholine receptor M1/M5 chimeric protein. The assay can be described thus: Agonist activity at human M1/M5(o3) chimeric receptor expressed in A9 L cells assessed as stimulation of phosphoinositide hydrolysis. Type of assay: functional, cell-based, L929.
The test system of assay [4] is T3, Muscarinic acetylcholine receptor M1 (Homo sapiens), P11229 [Q185E].
T3 sequence (whole entry): T1 sequence (whole entry) with Q185E
The assay can be described thus: Agonist activity at human M1 receptor Q185E mutant expressed in A9 L cells assessed as stimulation of phosphoinositide hydrolysis relative to carbachol. The settings on record: L929. Type of assay: functional, cell-based. A digest of the protocol: as §1

Assay [5] has as its target T2, Muscarinic acetylcholine receptor M1/M5 chimeric protein. The experiment in a line: Inhibition of [3H](R)-QNB binding to human M1/M5(o3) chimeric receptor expressed in A9 L cells. Type of assay: cell-based, A9L.
In assay [6] the target is Muscarinic acetylcholine receptor M1 (Homo sapiens, UniProt P11229, E170K). Type of assay: functional, cell-based, L929.
The target of assay [7] is T4, Muscarinic acetylcholine receptor M5 (Homo sapiens) (UniProt P08912).
T4 sequence (whole entry): T2 sequence (P08912 whole entry)
The assay can be described thus: Agonist activity at human M5 receptor expressed in A9 L cells assessed as stimulation of phosphoinositide hydrolysis relative to carbachol. Type of assay: functional, cell-based. The settings on record: L929. A digest of the protocol:
as §1

Assay [8] concerns the target T2, Muscarinic acetylcholine receptor M1/M5 chimeric protein. The experiment in a line: Inhibition of [3H](R)-QNB binding to human M1/M5(o2o3) chimeric receptor expressed in A9 L cells. Type of assay: cell-based, A9L.
The test system of assay [9] is T5, Muscarinic acetylcholine receptor M1 (Homo sapiens), P11229 [E170K].
T5 sequence (whole entry): T1 sequence (whole entry) with E170K
The assay can be described thus: Agonist activity at human M1 receptor E170K mutant expressed in A9 L cells assessed as stimulation of phosphoinositide hydrolysis relative to carbachol. Type of assay: functional, cell-based. The settings on record: L929. The essentials: as §1

Assay [10] deals with T6, Muscarinic acetylcholine receptor M1/M5 chimeric protein (Homo sapiens) (UniProt P11229+P08912). The assay can be described thus: Agonist activity at human M1/M5(o3) chimeric receptor expressed in A9 L cells assessed as stimulation of phosphoinositide hydrolysis relative to carbachol. Type of assay: functional, cell-based. To be noted: L929. A digest of the protocol:
as §1

For assay [11], the target named is Muscarinic acetylcholine receptor M1 (Homo sapiens, UniProt P11229, Q185E). Type of assay: functional, cell-based, L929.
Assay [12] deals with T6, Muscarinic acetylcholine receptor M1/M5 chimeric protein (Homo sapiens). The experiment in a line: Agonist activity at human M1/M5(o2o3) chimeric receptor expressed in A9 L cells assessed as stimulation of phosphoinositide hydrolysis relative to carbachol. Type of assay: functional, cell-based. The settings on record: L929. The essentials:
as §1

Assay [13] addresses T2, Muscarinic acetylcholine receptor M1/M5 chimeric protein. The assay can be described thus: Agonist activity at human M1/M5(o2) chimeric receptor expressed in A9 L cells assessed as stimulation of phosphoinositide hydrolysis. Type of assay: functional, cell-based, L929.
Assay [14] concerns the target T6, Muscarinic acetylcholine receptor M1/M5 chimeric protein (Homo sapiens). The experiment in a line: Agonist activity at human M1/M5(o2) chimeric receptor expressed in A9 L cells assessed as stimulation of phosphoinositide hydrolysis relative to carbachol. Type of assay: functional, cell-based. The settings on record: L929. The essentials:
as §1

For assay [15], the target named is Muscarinic acetylcholine receptor M1 (Homo sapiens, UniProt P11229, T192A). The experiment in a line: Inhibition of [3H](R)-QNB binding to human M1 receptor Thr192Ala mutant expressed in A9 L cells. Type of assay: cell-based, A9L.
Muscarinic acetylcholine receptor M1 (Homo sapiens, UniProt P11229, T192A), sequence (P11229 whole entry T192A): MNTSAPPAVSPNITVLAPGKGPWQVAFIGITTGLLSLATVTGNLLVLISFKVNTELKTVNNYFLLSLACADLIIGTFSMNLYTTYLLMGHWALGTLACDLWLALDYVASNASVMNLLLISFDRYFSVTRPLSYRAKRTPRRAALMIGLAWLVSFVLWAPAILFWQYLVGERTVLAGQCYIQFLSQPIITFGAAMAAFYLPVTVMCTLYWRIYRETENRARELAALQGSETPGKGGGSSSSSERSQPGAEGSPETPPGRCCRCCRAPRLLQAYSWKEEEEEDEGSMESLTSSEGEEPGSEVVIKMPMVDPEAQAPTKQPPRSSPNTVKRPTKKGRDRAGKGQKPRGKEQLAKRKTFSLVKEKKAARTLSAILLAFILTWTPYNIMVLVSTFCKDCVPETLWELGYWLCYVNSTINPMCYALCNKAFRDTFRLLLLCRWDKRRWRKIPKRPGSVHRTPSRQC

Muscarinic acetylcholine receptor M1 (Homo sapiens, UniProt P11229, Q185E), sequence (P11229 whole entry Q185E): as the sequence (P11229 whole entry T192A) above, with Q185E, A192T counted along it
Muscarinic acetylcholine receptor M1 (Homo sapiens, UniProt P11229, E170K), sequence (P11229 whole entry E170K): as the sequence (P11229 whole entry T192A) above, with E170K, A192T counted along it

The term Ki denotes the equilibrium dissociation constant of an inhibitor or competing ligand from its target. A lower Ki goes with tighter binding. The term EC50 denotes the concentration at which the effect is half-maximal. Consider `CN1CCC=C(c2nsnc2OCCOCCOCCOCCOc2nsnc2C2=CCCN(C)C2)C1`, for which the Smax amounted to 69% in assay [1]; 50% in assay [4]; 66% in assay [9]; 23% in assay [10]; 2% in [12]; 34% in assay [14]. The Ki was 39.8 nM in assay [2], 20 nM in [5], 100 nM in assay [8] and 100 nM in assay [15]. In addition, the EC50 in [3] is 631 nM; in assay [6] it was 10 nM; in assay [11], 50.1 nM; in assay [13], 79.4 nM. In assay [7], the result was inactive.
